Measurements published in ChEMBL document CHEMBL1122346, “Antihypertensive activity of 6-arylpyrido[2,3-d]pyrimidin-7-amine derivatives. 2. 7-Acyl amide analogues” (J Med Chem, 1983).
Converted amounts (≈) assume the structure as drawn. “And” between values parts separate entries of the source, which are not always exact repeats. Identical values can stand only once.

Legend:
[1] = tested on: Rattus norvegicus; assay: Antihypertensive activity rating in conscious SHR after 2 hr post dose at 50 mg/kg (po); Range 10-20%; type: functional
[2] = tested on: Rattus norvegicus; assay: Antihypertensive activity rating in conscious SHR after 24 h post dose at 10 mg/kg (po); 0=No significant reduction; type: functional
[3] = tested on: Rattus norvegicus; assay: Antihypertensive activity rating in conscious SHR after 24 hr post dose at 50 mg/kg (po); Range 10-20%; type: functional
[4] = species on record: Rattus norvegicus; assay: Maximum percent decrease in blood pressure in SHR ( hour post dose in parentheses); type: functional
[5] = tested on: Rattus norvegicus; assay: Antihypertensive activity rating in conscious SHR after 10 hr post dose at 10 mg/kg (po); 0=No significant reduction; type: functional
[6] = tested on: Rattus norvegicus; assay: Antihypertensive activity rating in conscious SHR after 10 hr post dose at 50 mg/kg (po); Range 20-30%; type: functional
[7] = tested on: Rattus norvegicus; assay: Antihypertensive activity rating in conscious SHR after 2 hr post dose at 10 mg/kg (po); Range 10-20%; type: functional
[8] = tested on: Rattus norvegicus; assay: Antihypertensive activity rating in conscious SHR after 2 hr post dose at 50 mg/kg (po); Range 20-30%; type: functional
[9] = tested on: Rattus norvegicus; assay: Antihypertensive activity rating in conscious SHR after 18 hr post dose at 50 mg/kg (po); Range 20-30%; type: functional
[10] = tested on: Rattus norvegicus; assay: Antihypertensive activity rating in conscious SHR after 24 h post dose at 50 mg/kg (po); Range 20-30%; type: functional
[11] = tested on: Rattus norvegicus; assay: Antihypertensive activity in conscious spontaneously hypertensive rats 24 hr following 50 mg/kg p.o.; No significant reduction.; type: functional; conditions: route oral
[12] = tested on: Rattus norvegicus; assay: Antihypertensive activity in conscious spontaneously hypertensive rats 10 hr following 50 mg/kg p.o.; Range 10-20%.; type: functional; conditions: route oral
[13] = Solubility, determined in 0.1 N HCl; type: physicochemical; conditions: read-out: S
Procedure, shortened: (§1)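 Dissolved compound was quantified by UV absorption. For the pH 7 value, the acidic solution was brought to pH 7 to give the unprotonated base, the precipitate was removed, and the supernatant was assayed again by UV.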

[14] = Solubility, determined in phosphate buffer at pH 7; type: physicochemical; procedure, shortened: as §1
[15] = pKa value, measured in 67% of DMF; type: physicochemical; conditions: 67% DMF
Procedure, shortened: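 Dissociation constants were found by potentiometric titration in 67% N,N-dimethylformamide/water.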

[16] = Half-life measured in 1:1 ratio of MeOH and phosphate buffer at pH 7; Stable; type: ADME
Procedure, shortened: (§2)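 Hydrolytic stability was tested at room temperature on solutions of ca. 0.001-0.002%. Media were 0.1 N HCl (pH ~1.5), 50% MeOH/pH 7 phosphate buffer (pH ~8.0), and 50% MeOH/0.05 N aqueous NaOH (pH ~12.2). Changes in the UV spectrum were followed over 2 weeks.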

[17] = Half-life measured in 0.1 N HCl; Stable; type: ADME; conditions: buffer; procedure, shortened: as §2
[18] = Half-life measured in 1:1 ratio of MeOH and 0.1 N NaOH; type: ADME; conditions: 1:1 MeOH / 0.1 N NaOH; procedure, shortened: as §2
[19] = tested on: Rattus norvegicus; assay: Antihypertensive activity rating in conscious SHR after 24-72 hr post dose at 10 mg/kg (po); Range 10-20%; type: functional
[20] = tested on: Rattus norvegicus; assay: Antihypertensive activity rating in conscious SHR after 10 hr post dose at 10 mg/kg (po); Range 10-20%; type: functional
[21] = pKa value, measured in 67% DMF/water
[22] = tested on: Rattus norvegicus; assay: Antihypertensive activity rating in conscious SHR after 18 hr post dose at 50 mg/kg (po); type: functional
[23] = tested on: Rattus norvegicus; assay: Antihypertensive activity in conscious spontaneously hypertensive rats 2 hr following 50 mg/kg p.o.; No significant reduction.; type: functional; conditions: route oral
[24] = tested on: Rattus norvegicus; assay: Antihypertensive activity rating in conscious SHR after 24 hr post dose at 50 mg/kg (po)v; type: functional
[25] = tested on: Rattus norvegicus; assay: Antihypertensive activity rating in conscious SHR after 2 hr post dose at 10 mg/kg (po); 0=No significant reduction; type: functional
[26] = tested on: Rattus norvegicus; assay: Antihypertensive activity rating in conscious SHR after 24 h post dose at 10 mg/kg (po); Range 10-20%; type: functional
[27] = tested on: Rattus norvegicus; assay: Antihypertensive activity rating in conscious SHR after 10 hr post dose at 10 mg/kg (po); Range 20-30%; type: functional
[28] = Half-life measured in 0.1 N HCl; type: ADME; procedure, shortened: as §2
[29] = Half-life measured in 1:1 ratio of MeOH and phosphate buffer at pH 7; type: ADME; conditions: 1:1 MeOH / phosphate buffer; procedure, shortened: as §2
[30] = tested on: Rattus norvegicus; assay: Antihypertensive activity rating in conscious SHR after 10 hr post dose at 50 mg/kg (po); type: functional
[31] = tested on: Rattus norvegicus; assay: Antihypertensive activity rating in conscious SHR after 2 hr post dose at 10 mg/kg (po); Range 20-30%; type: functional
[32] = tested on: Rattus norvegicus; assay: Antihypertensive activity rating in conscious SHR after 2 hr post dose at 50 mg/kg (po); type: functional
[33] = tested on: Rattus norvegicus; assay: Antihypertensive activity rating in conscious SHR after 24 hr post dose at 50 mg/kg (po); 0=No significant reduction; type: functional
[34] = tested on: Rattus norvegicus; assay: Antihypertensive activity in conscious spontaneously hypertensive rats 10 hr following 50 mg/kg p.o.; No significant reduction.; type: functional; conditions: route oral

Cc1ncc2cc(-c3c(Cl)cccc3Cl)c(NC(=O)CNC(=O)OCc3ccccc3)nc2n1
Activity rating [1]: 10% | Activity rating [2]: 0% | Activity rating [3]: 10% | Decrease [4]: 29% | Activity rating [5]: 0% | Activity rating [6]: 20% | Activity rating [7]: 10%

Cc1ncc2cc(-c3c(Cl)cccc3Cl)c(NC(=O)C(F)(F)F)nc2n1
Activity rating [8]: 20% | Decrease [4]: 23% | Activity rating [6]: 20% | Activity rating [9]: 20%

Cc1ncc2cc(-c3c(Cl)cccc3Cl)c(NC(=O)c3ccccc3)nc2n1
Activity rating [8]: 20% | Activity rating [10]: 20% | Decrease [4]: 30% | Activity rating [6]: 20%

C/N=C(\N)Nc1nc2nc(C)ncc2cc1-c1c(Cl)cccc1Cl
Activity rating [8]: 20% | Activity rating [11]: 0% | Decrease [4]: 24% | Activity rating [12]: 10%

COC(=O)Nc1nc2nc(C)ncc2cc1-c1c(Cl)cccc1Cl
solubility [13]: 14.6 mg/mL (≈ 40.2 mM) | solubility [14]: 0.28 mg/mL (≈ 0.771 mM) | pKa [15]: 4.2 | T1/2 [16]: Stable | T1/2 [17]: Stable | half-life [18]: 6 h | Activity rating [1]: 10% | Activity rating [3]: 10% | Activity rating [19]: 10% | Decrease [4]: 29% | Activity rating [20]: 10% | pKa [21]: 11.3

CC(=O)Nc1ncc2cc(-c3c(Cl)cccc3Cl)c(NC(C)=O)nc2n1
Decrease [4]: 32% | Activity rating [6]: 20% | Activity rating [22]: >30% | Activity rating [23]: 0%

CC(=O)Nc1nc2ncncc2cc1-c1ccccc1Br
Activity rating [1]: 10% | Activity rating [24]: 0% | Decrease [4]: 19% | Activity rating [12]: 10%

Cc1ncc2cc(-c3c(Cl)cccc3Cl)c(NS(C)(=O)=O)nc2n1
Activity rating [1]: 10% | Activity rating [2]: 0% | Activity rating [10]: 20% | Decrease [4]: 22% | Activity rating [5]: 0% | Activity rating [12]: 10% | Activity rating [25]: 0%

Cc1ncc2cc(-c3c(Cl)cccc3Cl)c(NC(=O)N(C)C)nc2n1
Activity rating [1]: 10% | Activity rating [10]: 20% | Decrease [4]: 26% | Activity rating [12]: 10%

NNc1nncc2ccccc12 [HYDRALAZINE]
Activity rating [26]: 10% | Decrease [4]: 51% and 27% | Activity rating [27]: 20%

CC(=O)Nc1nc2nc(C)ncc2cc1-c1c(Cl)cccc1Cl
solubility [13]: 34.2 mg/mL (≈ 98.5 mM) | solubility [14]: 6.05 mg/mL (≈ 17.4 mM) | pKa [15]: 4.1 | half-life [28]: 12.5 h | half-life [18]: < 0.0833 h | half-life [29]: 60 h | Activity rating [19]: 10% | Decrease [4]: 45% | Activity rating [27]: 20% | Activity rating [30]: >30% | Activity rating [22]: >30% | Activity rating [31]: 20% | Activity rating [32]: >30% | pKa [21]: 12.8

Cc1ncc2cc(-c3c(Cl)cccc3Cl)c(NC(=O)C(C)(C)C)nc2n1
Activity rating [2]: 0% | Activity rating [5]: 0% | Activity rating [25]: 0%

Cc1ncc2cc(-c3c(Cl)cccc3Cl)c(NC(=O)CCl)nc2n1
Activity rating [2]: 0% | Decrease [4]: 24% | Activity rating [27]: 20% | Activity rating [7]: 10%

Cc1ncc2cc(-c3c(Cl)cccc3Cl)c(NC=O)nc2n1
Activity rating [8]: 20% | Activity rating [26]: 10% | Decrease [4]: 33% | Activity rating [20]: 10% | Activity rating [30]: >30% | Activity rating [22]: >30% | Activity rating [7]: 10%

Cc1ncc2cc(-c3c(Cl)cccc3Cl)c(/N=C/N(C)C)nc2n1
Activity rating [3]: 10% | Decrease [4]: 17% | Activity rating [12]: 10% | Activity rating [23]: 0%

Cc1ncc2cc(-c3c(Cl)cccc3Cl)c(NC(=O)Cc3ccccc3)nc2n1
Activity rating [1]: 10% | Activity rating [3]: 10% | Decrease [4]: 17% | Activity rating [12]: 10%

C/N=C(\NC)Nc1nc2nc(C)ncc2cc1-c1c(Cl)cccc1Cl
Activity rating [8]: 20% | Activity rating [11]: 0% | Decrease [4]: 24% | Activity rating [12]: 10%

Cc1ncc2cc(-c3c(Cl)cccc3Cl)c(NC(=O)c3ccccn3)nc2n1
Activity rating [1]: 10% | Activity rating [10]: 20% | Activity rating [19]: 10% | Decrease [4]: 29% | Activity rating [20]: 10% | Activity rating [6]: 20%

Cc1ncc2cc(-c3c(Cl)cccc3Cl)c(NC(=O)c3ccncc3)nc2n1
Activity rating [26]: 10% | Decrease [4]: 18% | Activity rating [20]: 10% | Activity rating [7]: 10%

CCO/C(=N\C)Nc1nc2nc(C)ncc2cc1-c1c(Cl)cccc1Cl
Activity rating [33]: 0% | Decrease [4]: 10% | Activity rating [34]: 0% | Activity rating [23]: 0%

CC(=O)N(C)c1nc2nc(C)ncc2cc1-c1c(Cl)cccc1Cl
pKa [15]: 4.2 | T1/2 [16]: Stable | T1/2 [17]: Stable | half-life [18]: 1.6 h | Activity rating [11]: 0% | Activity rating [34]: 0% | Activity rating [23]: 0%

Cc1ncc2cc(-c3c(Cl)cccc3Cl)c(NC(=O)c3cccc(N(C)C)c3)nc2n1
Activity rating [3]: 10% | Decrease [4]: 15% | Activity rating [12]: 10% | Activity rating [23]: 0%

Cc1ncc2cc(-c3c(Cl)cccc3Cl)c(NC(=O)c3cccnc3)nc2n1
solubility [13]: 26.6 mg/mL (≈ 64.8 mM) | solubility [14]: 2.63 mg/mL (≈ 6.41 mM) | pKa [15]: 4.1 | T1/2 [17]: Stable | half-life [18]: 4 h | half-life [29]: 54 h | Activity rating [1]: 10% | Activity rating [19]: 10% | Decrease [4]: 26% | Activity rating [6]: 20% | Activity rating [7]: 10% | pKa [21]: 9.8

CNc1nc2nc(C)ncc2cc1-c1c(Cl)cccc1Cl
Activity rating [1]: 10% | Decrease [4]: 21% | Activity rating [12]: 10% | Activity rating [9]: 20%

COCC(=O)Nc1nc2nc(C)ncc2cc1-c1c(Cl)cccc1Cl
Activity rating [8]: 20% | Activity rating [26]: 10% | Activity rating [10]: 20% | Decrease [4]: 29% | Activity rating [5]: 0% | Activity rating [6]: 20% | Activity rating [25]: 0%

Cc1ncc2cc(-c3c(Cl)cccc3Cl)c(NC(=O)c3ccoc3)nc2n1
Activity rating [26]: 10% | Decrease [4]: 28% | Activity rating [27]: 20% | Activity rating [31]: 20%

CNC(=O)Nc1nc2nc(C)ncc2cc1-c1c(Cl)cccc1Cl
Activity rating [8]: 20% | Activity rating [11]: 0% | Decrease [4]: 26% | Activity rating [12]: 10%

CC(=O)/N=c1/c(-c2c(Cl)cccc2Cl)cc2cnc(C)nc2n1C
pKa [15]: 2.5 | T1/2 [16]: Stable | half-life [28]: 3.4 h | half-life [18]: 8.8 h | Activity rating [1]: 10% | Activity rating [3]: 10% | Decrease [4]: 17% | Activity rating [34]: 0%

Cc1ncc2cc(-c3c(Cl)cccc3Cl)c(NC(=O)c3ccccc3C)nc2n1
Activity rating [3]: 10% | Decrease [4]: 23% | Activity rating [12]: 10% | Activity rating [23]: 0%

CC(=O)Nc1nc2nc(C)nc(C)c2cc1-c1c(Cl)cccc1Cl
Activity rating [8]: 20% | Activity rating [11]: 0% | Decrease [4]: 20% | Activity rating [34]: 0%

C/C(=N\c1nc2nc(C)ncc2cc1-c1c(Cl)cccc1Cl)N(C)C
Activity rating [1]: 10% | Activity rating [3]: 10% | Decrease [4]: 18% | Activity rating [34]: 0%

Cc1ncc2cc(-c3c(Cl)cccc3Cl)c(NC(=O)c3ccccc3F)nc2n1
Activity rating [2]: 0% | Activity rating [5]: 0% | Activity rating [25]: 0%
